Results published in ChEMBL document CHEMBL4251563, “Design and synthesis of thienopyrimidine urea derivatives with potential cytotoxic and pro-apoptotic activity against breast cancer cell line MCF-7” (Eur J Med Chem, 2018).
pIC50: −log10 of the molar value. Blank lines part the entries; values can stand above or below the compound they belong to.

Columns and labels:
MCF7 [1] = experiment: Antiproliferative activity against human MCF7 cells after 48 hrs by sulforhodamine B assay; assay type: functional, cell-based; conditions: MCF7, 48 h
Procedure, shortened: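 MCF-7 cells seeded at 5×10^4–10^5 cells/well, allowed to attach 24 h, then exposed to 0, 5, 12.5, 25 and 50 µg/mL for 48 h. Compounds were dissolved in DMSO and diluted with saline; controls got vehicle only; four wells per concentration. Cells fixed with cold 50% TCA, stained with 0.4% SRB, dye solubilised in 10 mM tris pH 10.5, OD read at 564 nm. Survival fraction = OD treated/OD control; IC50 taken from the survival-versus-concentration plot.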

MCF7 [2] = experiment: Induction of apoptosis in human MCF7 cells assessed as late apoptotic cells at 7.1 uM after 24 hrs by Annexin V-FITC/propidium iodide staining based flow cytometry (reference value: 0.3%); assay type: functional
MCF7 [3] = experiment: Cell cycle arrest in human MCF7 cells assessed as increase in accumulation at pre-G1 phase at 7.1 uM after 24 hrs by propidium iodide staining-based flow cytometry relative to control; assay type: functional
Procedure, shortened: (§1)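 MCF-7 cells treated 24 h with 7.10 µM. Cells washed with ice-cold PBS, fixed in ice-cold 70% ethanol, resuspended with 0.1 mg/mL RNase and stained with propidium iodide. DNA content read by FACSCalibur flow cytometry to give phase distribution (pre-G1/sub-G1, G1, S, G2/M).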

MCF7 [4] = experiment: Cell cycle arrest in human MCF7 cells assessed as accumulation at subG1 phase at 7.1 uM after 24 hrs by propidium iodide staining-based flow cytometry (reference value: 1.2%); assay type: functional; procedure, shortened: as §1
MCF7 [5] = experiment: Induction of apoptosis in human MCF7 cells assessed as active caspase3 expression levels at 7.1 uM after 24 hrs by SYBR Green dye-based RT-PCR analysis (reference value: 75 IU/ml); assay type: functional
MCF7 [6] = experiment: Induction of apoptosis in human MCF7 cells assessed as BAX expression levels at 7.1 uM after 24 hrs by SYBR Green dye-based RT-PCR analysis (reference value: 196 IU/ml); assay type: functional
MCF7 [7] = experiment: Cell cycle arrest in human MCF7 cells assessed as increase in accumulation at G2/M phase at 7.1 uM after 24 hrs by propidium iodide staining-based flow cytometry relative to control; assay type: functional; procedure, shortened: as §1
MCF7 [8] = experiment: Induction of apoptosis in human MCF7 cells assessed as early apoptotic cells at 7.1 uM after 24 hrs by Annexin V-FITC/propidium iodide staining based flow cytometry (reference value: 0.7%); assay type: functional
MCF7 [9] = experiment: Cell cycle arrest in human MCF7 cells assessed as accumulation at S phase at 7.1 uM after 24 hrs by propidium iodide staining-based flow cytometry (reference value: 25.2%); assay type: functional; procedure, shortened: as §1
MCF7 [10] = experiment: Potency index, ratio of doxorubicin IC50 to compound IC50 for antiproliferative activity against human MCF7 cells; assay type: functional
MCF7 [11] = experiment: Induction of apoptosis in human MCF7 cells assessed as viable cells at 7.1 uM after 24 hrs by Annexin V-FITC/propidium iodide staining based flow cytometry (reference value: 99.9%); assay type: functional
[12] = biological target: T1, Vascular endothelial growth factor receptor 2 (Homo sapiens, UniProt P35968); experiment: Inhibition of human VEGFR2 after 2 hrs by ELISA
T1 sequence (P35968 whole entry): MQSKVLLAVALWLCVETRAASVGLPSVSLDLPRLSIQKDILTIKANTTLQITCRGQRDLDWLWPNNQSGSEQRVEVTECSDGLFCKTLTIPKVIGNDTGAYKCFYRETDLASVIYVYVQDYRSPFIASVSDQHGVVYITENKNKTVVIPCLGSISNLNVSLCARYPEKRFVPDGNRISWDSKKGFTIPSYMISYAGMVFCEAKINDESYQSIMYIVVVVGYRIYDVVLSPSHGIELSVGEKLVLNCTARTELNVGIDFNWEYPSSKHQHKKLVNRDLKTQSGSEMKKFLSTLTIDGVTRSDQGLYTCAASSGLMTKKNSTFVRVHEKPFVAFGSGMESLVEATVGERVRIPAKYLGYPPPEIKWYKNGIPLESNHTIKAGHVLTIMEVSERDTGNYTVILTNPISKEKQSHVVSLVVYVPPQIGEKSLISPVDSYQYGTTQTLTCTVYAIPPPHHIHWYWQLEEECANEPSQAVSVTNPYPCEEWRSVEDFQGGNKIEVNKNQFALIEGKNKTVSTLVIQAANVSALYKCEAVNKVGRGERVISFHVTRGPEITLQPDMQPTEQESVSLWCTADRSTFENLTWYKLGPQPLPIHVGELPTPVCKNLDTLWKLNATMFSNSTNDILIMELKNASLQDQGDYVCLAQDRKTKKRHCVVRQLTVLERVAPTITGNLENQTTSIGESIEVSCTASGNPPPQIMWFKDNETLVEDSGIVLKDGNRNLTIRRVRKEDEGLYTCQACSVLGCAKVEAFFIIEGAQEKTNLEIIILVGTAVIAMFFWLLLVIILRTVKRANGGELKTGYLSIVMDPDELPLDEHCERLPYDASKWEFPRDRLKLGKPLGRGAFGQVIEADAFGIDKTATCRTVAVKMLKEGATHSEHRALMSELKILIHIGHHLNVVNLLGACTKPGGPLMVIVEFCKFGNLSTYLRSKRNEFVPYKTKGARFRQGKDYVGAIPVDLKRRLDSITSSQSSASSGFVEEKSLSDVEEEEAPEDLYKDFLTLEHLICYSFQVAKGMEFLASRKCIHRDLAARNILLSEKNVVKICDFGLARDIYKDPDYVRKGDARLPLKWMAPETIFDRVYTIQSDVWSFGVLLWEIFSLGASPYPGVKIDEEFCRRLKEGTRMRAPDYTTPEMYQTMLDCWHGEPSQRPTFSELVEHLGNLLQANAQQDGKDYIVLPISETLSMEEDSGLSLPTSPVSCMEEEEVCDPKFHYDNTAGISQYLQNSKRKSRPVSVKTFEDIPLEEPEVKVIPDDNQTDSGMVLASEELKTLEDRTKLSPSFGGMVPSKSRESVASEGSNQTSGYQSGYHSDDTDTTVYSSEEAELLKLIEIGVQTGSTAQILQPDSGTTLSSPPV

MCF7 [13] = experiment: Induction of apoptosis in human MCF7 cells assessed as p53 expression levels at 7.1 uM after 24 hrs by SYBR Green dye-based RT-PCR analysis (reference value: 244 IU/ml); assay type: functional
MCF7 [14] = experiment: Induction of apoptosis in human MCF7 cells assessed as necrotic cells at 7.1 uM after 24 hrs by Annexin V-FITC/propidium iodide staining based flow cytometry (reference value: 0.1%); assay type: functional
DNA topoisomerase 2-beta = DNA topoisomerase 2-beta (Homo sapiens, UniProt Q02880); experiment: Inhibition of human topoisomerase 2beta after 2 hrs at 37 degC by ELISA
DNA topoisomerase 2-beta, sequence (Q02880 whole entry): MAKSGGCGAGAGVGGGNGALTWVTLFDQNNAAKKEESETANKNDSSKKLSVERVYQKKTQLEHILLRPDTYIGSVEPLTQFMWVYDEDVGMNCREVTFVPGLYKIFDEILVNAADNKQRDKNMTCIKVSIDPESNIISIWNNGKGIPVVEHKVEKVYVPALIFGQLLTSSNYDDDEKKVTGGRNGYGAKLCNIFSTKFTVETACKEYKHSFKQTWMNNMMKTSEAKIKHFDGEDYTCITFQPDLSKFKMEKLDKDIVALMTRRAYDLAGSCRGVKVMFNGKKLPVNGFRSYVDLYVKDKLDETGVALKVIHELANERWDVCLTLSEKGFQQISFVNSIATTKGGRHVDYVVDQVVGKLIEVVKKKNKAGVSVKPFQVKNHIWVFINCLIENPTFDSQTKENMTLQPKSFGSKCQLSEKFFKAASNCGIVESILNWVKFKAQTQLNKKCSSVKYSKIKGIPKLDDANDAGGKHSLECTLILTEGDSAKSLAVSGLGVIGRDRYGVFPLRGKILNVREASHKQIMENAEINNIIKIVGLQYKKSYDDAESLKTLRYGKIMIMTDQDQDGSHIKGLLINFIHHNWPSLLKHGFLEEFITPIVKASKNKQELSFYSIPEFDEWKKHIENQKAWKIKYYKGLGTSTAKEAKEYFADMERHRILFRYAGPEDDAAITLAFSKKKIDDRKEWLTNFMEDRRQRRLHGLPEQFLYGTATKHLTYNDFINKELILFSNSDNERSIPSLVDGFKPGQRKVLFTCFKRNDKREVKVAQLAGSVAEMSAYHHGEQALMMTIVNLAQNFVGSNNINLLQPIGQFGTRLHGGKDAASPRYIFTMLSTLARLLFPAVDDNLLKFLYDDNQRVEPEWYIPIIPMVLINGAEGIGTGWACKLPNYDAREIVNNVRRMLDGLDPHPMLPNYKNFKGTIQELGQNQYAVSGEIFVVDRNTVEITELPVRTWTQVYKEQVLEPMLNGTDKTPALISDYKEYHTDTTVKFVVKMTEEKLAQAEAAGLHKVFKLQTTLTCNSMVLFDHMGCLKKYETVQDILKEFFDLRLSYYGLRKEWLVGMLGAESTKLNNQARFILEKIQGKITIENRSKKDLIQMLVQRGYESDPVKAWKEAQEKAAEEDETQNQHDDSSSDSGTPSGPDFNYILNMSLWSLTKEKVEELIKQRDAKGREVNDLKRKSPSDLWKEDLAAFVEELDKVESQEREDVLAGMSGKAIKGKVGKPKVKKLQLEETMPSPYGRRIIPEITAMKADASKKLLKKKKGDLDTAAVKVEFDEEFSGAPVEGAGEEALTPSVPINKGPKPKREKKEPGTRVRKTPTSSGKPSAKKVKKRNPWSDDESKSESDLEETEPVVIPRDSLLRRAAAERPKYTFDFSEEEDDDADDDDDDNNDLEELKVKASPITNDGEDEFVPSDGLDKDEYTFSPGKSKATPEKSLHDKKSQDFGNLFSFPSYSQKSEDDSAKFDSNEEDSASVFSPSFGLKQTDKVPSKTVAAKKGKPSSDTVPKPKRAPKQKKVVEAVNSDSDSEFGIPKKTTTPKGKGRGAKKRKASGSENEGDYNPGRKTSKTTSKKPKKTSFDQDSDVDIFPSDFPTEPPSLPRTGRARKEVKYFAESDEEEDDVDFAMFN
Procedure, shortened: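 Sandwich ELISA: standard or sample incubated 2 h at 37°C, then biotin-antibody 1 h at 37°C, then HRP-avidin 1 h at 37°C, then TMB 15–30 min at 37°C in the dark. OD read at 450 nm.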

MCF7 [15] = experiment: Cell cycle arrest in human MCF7 cells assessed as accumulation at G1 phase at 7.1 uM after 24 hrs by propidium iodide staining-based flow cytometry (reference value: 66.4%); assay type: functional; procedure, shortened: as §1
MCF7 [16] = experiment: Induction of apoptosis in human MCF7 cells assessed as early apoptotic cells at 7.1 uM after 24 hrs by Annexin V-FITC/propidium iodide staining based flow cytometry relative to control; assay type: functional
[17] = biological target: T1, Vascular endothelial growth factor receptor 2; experiment: Potency index, ratio of sorafenib IC50 to compound IC50 for inhibition of human VEGFR2
MCF7 [18] = experiment: Cell cycle arrest in human MCF7 cells assessed as accumulation at G2/M phase at 7.1 uM after 24 hrs by propidium iodide staining-based flow cytometry (reference value: 7.2%); assay type: functional; procedure, shortened: as §1
MCF7 [19] = experiment: Induction of apoptosis in human MCF7 cells assessed as Bcl2 expression levels at 7.1 uM after 24 hrs by SYBR Green dye-based RT-PCR analysis (reference value: 538306 IU/ml); assay type: functional

SMILES: Cc1cccc(NC(=S)Nc2nnc3c4c5c(sc4ncn23)CCCC5)c1
- pIC50 (MCF7 [1]): 4.00

SMILES: O=C(Nc1cc(C(F)(F)F)ccc1F)Nc1nnc2c3c4c(sc3ncn12)CCCC4
- pIC50 (MCF7 [1]): 4.14

SMILES: O=C(Nc1ccc(Nc2ncnc3sc4c(c23)CCCC4)cc1)Nc1cccc(C(F)(F)F)c1
- pIC50 (MCF7 [1]): 4.29

SMILES: O=C(Nc1ccc(Nc2ncnc3sc4c(c23)CCCC4)cc1)Nc1c(Cl)cccc1Cl
- pIC50 (MCF7 [1]): 3.99

SMILES: Cc1ccc(NC(=S)Nc2ccc(Nc3ncnc4sc5c(c34)CCCC5)cc2)cc1
- pIC50 (MCF7 [1]): 4.25

SMILES: O=C(NNc1ncnc2sc3c(c12)CCCC3)Nc1c(Cl)cccc1Cl
- pIC50 (MCF7 [1]): 4.05

SMILES: S=C(Nc1ccc(Cl)cc1)Nc1ccc(Nc2ncnc3sc4c(c23)CCCC4)cc1
- pIC50 (MCF7 [1]): 4.29

SMILES: Cc1cccc(Cl)c1-n1c(-c2ccc(Br)cc2)co/c1=N\c1ccc(Nc2ncnc3sc4c(c23)CCCC4)cc1
- pIC50 (MCF7 [1]): 3.63

SMILES: O=C(Nc1cccc(C(F)(F)F)c1)Nc1nnc2c3c4c(sc3ncn12)CCCC4
- pIC50 (MCF7 [1]): 4.16

SMILES: S=C(Nc1ccccc1)Nc1nnc2c3c4c(sc3ncn12)CCCC4
- pIC50 (MCF7 [1]): 4.09

SMILES: Cc1cccc(Cl)c1NC(=O)Nc1ccc(Nc2ncnc3sc4c(c23)CCCC4)cc1
- pIC50 (MCF7 [1]): 4.27

SMILES: COc1ccc(NC(=S)Nc2ccc(Nc3ncnc4sc5c(c34)CCCC5)cc2)cc1
- pIC50 (MCF7 [1]): 4.10

SMILES: Cc1cccc(Cl)c1NC(=S)Nc1ccc(Nc2ncnc3sc4c(c23)CCCC4)cc1
- pIC50 (MCF7 [1]): 4.28

SMILES: Cc1cccc(Cl)c1NC(=O)NNc1ncnc2sc3c(c12)CCCC3
- pIC50 (MCF7 [1]): 4.04

SMILES: O=C(NNc1ncnc2sc3c(c12)CCCC3)Nc1ccc(Cl)c(C(F)(F)F)c1
- pIC50 (MCF7 [1]): 4.27

Compounds with a higher pIC50 (MCF7 [1]), results first:

- pIC50 (MCF7 [1]): 4.32
SMILES: S=C(Nc1ccccc1)Nc1ccc(Nc2ncnc3sc4c(c23)CCCC4)cc1

- pIC50 (MCF7 [1]): 4.41
SMILES: Cc1cccc(NC(=S)Nc2ccc(Nc3ncnc4sc5c(c34)CCCC5)cc2)c1

- pIC50 (MCF7 [1]): 4.43
SMILES: Brc1ccc(-c2cs/c(=N\c3ccc(Nc4ncnc5sc6c(c45)CCCC6)cc3)n2-c2ccccc2)cc1

- pIC50 (MCF7 [1]): 4.54
SMILES: Cc1cccc(Cl)c1NC(=O)Nc1nnc2c3c4c(sc3ncn12)CCCC4

- pIC50 (MCF7 [1]): 4.55
SMILES: O=C(NNc1ncnc2sc3c(c12)CCCC3)Nc1cc(C(F)(F)F)ccc1F

- pIC50 (MCF7 [1]): 4.64
SMILES: O=C(NNc1ncnc2sc3c(c12)CCCC3)Nc1cccc(C(F)(F)F)c1

- pIC50 (DNA topoisomerase 2-beta): 5.46
- pIC50 (MCF7 [1]): 4.97
SMILES: COc1cccc2c1C(=O)c1c(O)c3c(c(O)c1C2=O)C[C@@](O)(C(=O)CO)C[C@@H]3O[C@H]1C[C@H](N)[C@H](O)[C@H](C)O1 [DOXORUBICIN]
- Activity (MCF7 [5]): 363940 IU/ml
- Activity (MCF7 [6]): 1824021 IU/ml
- Activity (MCF7 [13]): 1271.6 IU/ml
- Activity (MCF7 [19]): 8 IU/ml

- pIC50 (MCF7 [1]): 4.99
SMILES: O=C(Nc1ccc(Nc2ncnc3sc4c(c23)CCCC4)cc1)Nc1cc(C(F)(F)F)ccc1F
- Ratio IC50 (MCF7 [10]): 1.03 - 1.5

- pIC50 (MCF7 [1]): 5.02
SMILES: S=C(Nc1ccc(Br)cc1)Nc1ccc(Nc2ncnc3sc4c(c23)CCCC4)cc1
- Ratio IC50 (MCF7 [10]): 1.03 - 1.5

- pIC50 [12]: 6.70
- pIC50 (DNA topoisomerase 2-beta): 5.03
- Ratio IC50 [17]: 2.1
- pIC50 (MCF7 [1]): 5.15
SMILES: O=C(Nc1ccc(Nc2ncnc3sc4c(c23)CCCC4)cc1)Nc1ccc(Cl)c(C(F)(F)F)c1
- Activity (MCF7 [2]): 7%
- fold change (FC) (MCF7 [3]): 15.1
- Activity (MCF7 [4]): 18.2%
- Activity (MCF7 [5]): 64223 IU/ml
- Activity (MCF7 [6]): 389968 IU/ml
- fold change (FC) (MCF7 [7]): 2.2
- Activity (MCF7 [8]): 21%
- Activity (MCF7 [9]): 29.2%
- Ratio IC50 (MCF7 [10]): 1.03 - 1.5
- Activity (MCF7 [11]): 69%
- Activity (MCF7 [13]): 77214 IU/ml
- Activity (MCF7 [14]): 3%
- Activity (MCF7 [15]): 36.3%
- fold change (FC) (MCF7 [16]): 30
- Activity (MCF7 [18]): 16.3%
- Activity (MCF7 [19]): 131 IU/ml
